Measurements: ChEMBL document CHEMBL4138133, “2,3-Dihydro-3β-methoxy Withaferin-A Protects Normal Cells against Stress: Molecular Evidence of Its Potent Cytoprotective Activity” (J Nat Prod, 2017)
Active and inactive are the calls of the source. The calls are words filed in the database; no cut-off is given here.

Legend:
TIG-3 [1] = test: Induction of oxidative stress in human TIG3 cells assessed as increase in p53 expression level at 0.6 uM by immunoblot analysis; assay type: cell-based; conditions: tig-3, 0.6 µM
Outline: (§1)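 TIG-3 cells treated with compound, lysed in NP40 buffer (centrifuged 20 min, 4 °C); 10−20 μg protein immunoblotted for indicated proteins; band quantitation from three independent experiments, Student's t or Mann−Whitney test.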

TIG-3 [2] = test: Cytoprotective activity against H2O2-induced oxidative stress in human TIG3 cells assessed as decrease in p53 level pretreated with H2O2 for 2 hrs followed by compound addition by immuno fluorescence staining based assay; assay type: functional, cell-based
TIG-3 [3] = test: Cytotoxicity against human TIG3 cells assessed as decrease in ROS generation at 1.5 to 3 uM after 48 hrs; assay type: cell-based; conditions: tig-3, 48 h
TIG-3 [4] = test: Cytotoxicity against human TIG3 cells assessed as induction of morphological changes at 0.3 to 1.5 uM after 48 hrs by phase contrast microscopy; assay type: cell-based; conditions: tig-3, 48 h
Outline: (§2)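 Phase-contrast microscopy of morphology of control and treated normal human TIG-3 fibroblasts.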

[5] = biological target: MAP kinase p38 (Homo sapiens) (UniProt O15264+Q15759+Q16539+P53778); test: Induction of p38 MAPK phosphorylation at Thr180/Tyr182 residues in H2O2 treated human TIG3 cells at 0.3 uM pretreated with H2O2 for 2 hrs followed by compound addition by immunoblot analysis
Outline: (§3)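 TIG-3 cells stressed with H2O2 (500 μM, 2 h), then recovered in medium containing 0.3 or 0.6 μM compound. Lysed in NP40 buffer; 10−20 μg protein immunoblotted for pAkt Ser473, p-p38 Thr180/Tyr182, p-p44/42 Thr202/Tyr204, β-catenin, survivin, Bcl-2 or full-length PARP-1. Triplicate experiments.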

[6] = biological target: Mitogen-activated protein kinase 3 (Homo sapiens) (UniProt P27361); test: Induction of ERK1 phosphorylation at Thr202 residues in H2O2 treated human TIG3 cells at 0.3 uM pretreated with H2O2 for 2 hrs followed by compound addition by immunoblot analysis; outline: as §3
TIG-3 [7] = test: Induction of apoptosis in human TIG3 cells assessed as decrease in Bcl2 levels at 0.3 to 3 uM by immunoblot analysis; assay type: cell-based; conditions: tig-3, 3 µM
Outline: (§4)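 TIG-3 cells treated with compound without added stress. Lysed in NP40 buffer; 10−20 μg protein immunoblotted for Bcl-2 and Bax. Band intensities quantified from three independent sets.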

TIG-3 [8] = test: Induction of oxidative stress in human TIG3 cells assessed as increase in GADD45alpha mRNA levels by RT-PCR analysis; assay type: cell-based
Outline: (§5)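 Total RNA from treated TIG-3 cells; cDNA from 2 μg RNA; PCR 95 °C 10 min, 30 cycles (95 °C 45 s, 58 °C 1 min, 72 °C 45 s), 72 °C 10 min; products on 0.8% agarose, band densitometry; three independent experiments.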

WI-38 [9] = test: Cytotoxicity against human WI38 cells assessed as cell death at 1 uM after 48 hrs relative to control; assay type: cell-based; conditions: wi-38, 48 h
Outline: (§6)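 Normal human fibroblasts (TIG-3, WI38) exposed to serially increasing compound concentrations (0.15 to 50 μM) for 48 or 72 h. Viability scored against untreated control. Triplicate experiments.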

TIG-3 [10] = test: Cytoprotective activity against UV irradiation-induced stress in human TIG3 cells assessed as decrease in CARF level irradiated with 50 mJ/cm2 of UV radiations followed by compound addition by immuno fluorescence staining based assay; assay type: functional, cell-based
TIG-3 [11] = test: Cytoprotective activity against H2O2-induced oxidative stress in human TIG3 cells assessed as increase in full length PARP level at 0.3 uM pretreated with H2O2 for 2 hrs followed by compound addition by immunoblot analysis; assay type: functional, cell-based; outline: as §3
TIG-3 [12] = test: Cytotoxicity against human TIG3 cells assessed as cell death at 0.6 uM; assay type: cell-based; conditions: tig-3, 0.6 µM; outline: as §2
TIG-3 [13] = test: Cytotoxicity against human TIG3 cells assessed as inhibition of colony formation at 0.1 to 0.3 uM by crystal violet staining based assay; assay type: cell-based; conditions: tig-3, 0.3 µM
Outline: (§7)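 Cells seeded at 500 per well and grown about 2 weeks in compound-supplemented medium, with medium changed every fourth day. Colonies fixed, stained and counted. Triplicate; Student's t test.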

Homo sapiens = organism: Homo sapiens; test: Induction of AKT/p38/p44 MAPK-mediated survivin expression level in H2O2 treated human TIG3 cells at 0.3 uM pretreated with H2O2 for 2 hrs followed by compound addition by immunoblot analysis; outline: as §3
TIG-3 [14] = test: Cytoprotective activity against UV irradiation-induced stress in human TIG3 cells assessed as decrease in p53 level irradiated with 50 mJ/cm2 of UV radiations followed by compound addition by immuno fluorescence staining based assay; assay type: functional, cell-based
TIG-3 [15] = test: Effect on mortalin expression level in human TIG3 cells at 0.3 to 3 uM by immuno fluorescence analysis; assay type: ADME, cell-based; conditions: tig-3, 3 µM
Outline: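 Methanol-fixed (chilled absolute methanol) TIG-3 fibroblasts treated with Wi-A or 3βmWi-A; immunofluorescence staining with antibodies, imaged by epifluorescence microscopy; signal quantitated from three independent experiments.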

TIG-3 [16] = test: Decrease in keap1 expression level in human TIG3 cells at 0.3 to 3 uM by immunoblot analysis; assay type: ADME, cell-based; conditions: tig-3, 3 µM; outline: as §1
TIG-3 [17] = test: Cytoprotective activity against H2O2-induced oxidative stress in human TIG3 cells assessed as increase in Bcl2 level at 0.3 uM pretreated with H2O2 for 2 hrs followed by compound addition by immunoblot analysis; assay type: functional, cell-based; outline: as §3
TIG-3 [18] = test: Induction of oxidative stress against human TIG3 cells assessed as increase in CARF mRNA levels by RT-PCR analysis; assay type: cell-based; outline: as §5
TIG-3 [19] = test: Decrease in Nrf2 expression level in human TIG3 cells at 0.3 to 3 uM by immunoblot analysis; assay type: ADME, cell-based; conditions: tig-3, 3 µM; outline: as §1
[20] = biological target: RAC-alpha serine/threonine-protein kinase (Homo sapiens) (UniProt P31749); test: Induction of Akt phosphorylation at Ser473 residues in H2O2 treated human TIG3 cells at 0.3 uM pretreated with H2O2 for 2 hrs followed by compound addition by immunoblot analysis; outline: as §3
[21] = biological target: RAC-alpha serine/threonine-protein kinase (Homo sapiens) (UniProt P31749); test: Induction of AKT-mediated beta-catenin expression level in H2O2 treated human TIG3 cells at 0.3 uM pretreated with H2O2 for 2 hrs followed by compound addition by immunoblot analysis; outline: as §3
TIG-3 [22] = test: Induction of apoptosis in human TIG3 cells assessed as increase in Bax levels at 0.3 to 3 uM by immunoblot analysis; assay type: cell-based; conditions: tig-3, 3 µM; outline: as §4
WI-38 [23] = test: Cytotoxicity against human WI38 cells assessed as inhibition of colony formation at 0.1 to 0.3 uM by crystal violet staining based assay; assay type: cell-based; conditions: wi-38, 0.3 µM; outline: as §7
TIG-3 [24] = test: Induction of oxidative stress in human TIG3 cells assessed as increase in CARF expression level at 0.6 uM by immunoblot analysis; assay type: cell-based; conditions: tig-3, 0.6 µM; outline: as §1
TIG-3 [25] = test: Cytoprotective activity against H2O2-induced oxidative stress in human TIG3 cells assessed as decrease in CARF level pretreated with H2O2 for 2 hrs followed by compound addition by immuno fluorescence staining based assay; assay type: functional, cell-based
TIG-3 [26] = test: Cytotoxicity against human TIG3 cells assessed as cell death at 1 uM after 48 hrs relative to control; assay type: cell-based; conditions: tig-3, 48 h; outline: as §6
TIG-3 [27] = test: Cytotoxicity against human TIG3 cells assessed as induction of senescence at 64 population doubling at 0.1 uM; assay type: cell-based; conditions: tig-3, 0.1 µM
[28] = biological target: Mitogen-activated protein kinase 1 (Homo sapiens) (UniProt P28482); test: Induction of ERK2 phosphorylation at Tyr204 residues in H2O2 treated human TIG3 cells at 0.3 uM pretreated with H2O2 for 2 hrs followed by compound addition by immunoblot analysis; outline: as §3
TIG-3 [29] = test: Cytoprotective activity against H2O2-induced oxidative stress in human TIG3 cells assessed as increase in cell survival at 3 uM pretreated with H2O2 for 2 hrs followed by compound addition measured after 2 days by crystal violet staining based assay; assay type: functional

Sequence of RAC-alpha serine/threonine-protein kinase (Homo sapiens) (P31749 whole entry): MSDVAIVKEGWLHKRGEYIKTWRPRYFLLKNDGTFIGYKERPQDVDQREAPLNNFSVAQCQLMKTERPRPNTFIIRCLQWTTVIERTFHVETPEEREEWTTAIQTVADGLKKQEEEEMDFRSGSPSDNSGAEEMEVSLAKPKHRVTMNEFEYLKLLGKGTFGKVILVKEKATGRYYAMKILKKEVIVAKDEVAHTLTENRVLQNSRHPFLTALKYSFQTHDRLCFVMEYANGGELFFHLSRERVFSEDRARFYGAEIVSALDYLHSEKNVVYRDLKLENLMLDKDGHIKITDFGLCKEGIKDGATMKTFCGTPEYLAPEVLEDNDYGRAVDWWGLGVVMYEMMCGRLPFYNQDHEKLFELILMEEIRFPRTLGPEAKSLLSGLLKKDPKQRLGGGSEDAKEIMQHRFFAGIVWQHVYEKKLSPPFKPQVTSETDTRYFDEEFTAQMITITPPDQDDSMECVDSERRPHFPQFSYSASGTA
Sequence of Mitogen-activated protein kinase 3 (Homo sapiens) (P27361 whole entry): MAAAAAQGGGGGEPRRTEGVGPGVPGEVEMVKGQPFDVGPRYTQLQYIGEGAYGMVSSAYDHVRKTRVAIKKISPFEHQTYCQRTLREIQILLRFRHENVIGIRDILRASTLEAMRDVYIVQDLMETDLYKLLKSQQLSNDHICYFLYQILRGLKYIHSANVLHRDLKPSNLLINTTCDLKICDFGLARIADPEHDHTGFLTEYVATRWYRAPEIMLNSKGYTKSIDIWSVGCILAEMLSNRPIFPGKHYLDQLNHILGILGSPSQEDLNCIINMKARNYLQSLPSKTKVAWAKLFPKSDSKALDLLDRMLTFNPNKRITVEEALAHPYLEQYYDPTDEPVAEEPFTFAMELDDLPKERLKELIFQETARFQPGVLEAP
Sequence of Mitogen-activated protein kinase 1 (Homo sapiens) (P28482 whole entry): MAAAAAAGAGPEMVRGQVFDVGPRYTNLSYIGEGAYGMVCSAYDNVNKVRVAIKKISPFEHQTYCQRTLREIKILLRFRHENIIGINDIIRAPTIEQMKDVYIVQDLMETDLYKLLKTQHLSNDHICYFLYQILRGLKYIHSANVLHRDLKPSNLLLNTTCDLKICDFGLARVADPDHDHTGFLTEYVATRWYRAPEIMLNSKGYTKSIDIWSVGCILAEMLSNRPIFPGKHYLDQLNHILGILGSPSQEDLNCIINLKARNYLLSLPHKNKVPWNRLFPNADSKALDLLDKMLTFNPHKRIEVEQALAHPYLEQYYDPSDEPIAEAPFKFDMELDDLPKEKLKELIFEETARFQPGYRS

CC1=C(CO)C(=O)O[C@@H]([C@@H](C)[C@H]2CC[C@H]3[C@@H]4C[C@H]5O[C@]56[C@@H](O)C=CC(=O)[C@]6(C)[C@H]4CC[C@]23C)C1 [WITHAFERIN A]
Activity (TIG-3 [1]): Toxic
Activity (TIG-3 [2]): inactive
Activity (TIG-3 [3]): Toxic
Activity (TIG-3 [4]): Toxic
Activity [5]: Active
Activity [6]: Active
Activity (TIG-3 [7]): Toxic
Activity (TIG-3 [8]): Toxic
Activity (WI-38 [9]): 90%
Activity (TIG-3 [10]): inactive
Activity (TIG-3 [11]): inactive
Activity (TIG-3 [12]): Toxic
Activity (TIG-3 [13]): Toxic
Activity (Homo sapiens): Active
Activity (TIG-3 [14]): inactive
Activity (TIG-3 [15]): Toxic
Activity (TIG-3 [16]): Toxic
Activity (TIG-3 [17]): inactive
Activity (TIG-3 [18]): Toxic
Activity (TIG-3 [19]): Toxic
Activity [20]: Active
Activity [21]: Active
Activity (TIG-3 [22]): Toxic
Activity (WI-38 [23]): Toxic
Activity (TIG-3 [24]): Toxic
Activity (TIG-3 [25]): inactive
Activity (TIG-3 [26]): 90%
Activity (TIG-3 [27]): Toxic
Activity [28]: Active
Activity (TIG-3 [29]): inactive
